Measured values published in ChEMBL document CHEMBL1125212, “Dual-action cephalosporins: cephalosporin 3'-quinolone carbamates” (J Med Chem, 1991).
In brackets after ≈: the same amount, converted by molar mass.

Tests used:
[1] = system: Escherichia coli; assay: Inhibitory activity on replicative DNA biosynthesis in Escherichia coli H560 (permeabilised cells); assay type: functional, organism-based
Procedure, shortened: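 E. coli H560 cells permeabilized with toluene. ATP-dependent incorporation of [3H]thymidine into trichloroacetic acid-insoluble material was measured. IC50 taken as the concentration giving 50% inhibition.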

[2] = system: Enterococcus faecalis; assay: The compound was tested in vitro for minimum inhibitory concentration against Enterococcus faecalis ATCC 29212; assay type: functional
Procedure, shortened: (§1)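 Agar dilution on Mueller-Hinton agar using 2-fold serial dilutions, giving final 128 to 0.0156 μg/mL (extended to 0.000977 μg/mL where needed). Inoculum was overnight broth culture diluted 100-fold, about 3×10^4 CFU/spot, applied by replicator. MIC read after overnight incubation at 36 °C.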

[3] = system: Escherichia coli; assay: The compound was tested in vitro for minimum inhibitory concentration against Escherichia coli ATCC 25922; assay type: functional; procedure, shortened: as §1
[4] = system: Serratia marcescens; assay: The compound was tested in vitro for minimum inhibitory concentration against Serratia marcescens 1071; assay type: functional; procedure, shortened: as §1
[5] = system: Escherichia coli; assay: The compound was tested in vitro for minimum inhibitory concentration against Escherichia coli 257; assay type: functional; procedure, shortened: as §1
[6] = system: Staphylococcus aureus; assay: The compound was tested in vitro for minimum inhibitory concentration against Staphylococcus aureus 67-0; assay type: functional; procedure, shortened: as §1
[7] = system: Streptococcus pyogenes; assay: The compound was tested in vitro for minimum inhibitory concentration against Streptococcus pyogenes; assay type: functional
Procedure, shortened: (§2)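 Streptococci tested by agar dilution on brain heart infusion agar with 20 units/mL bovine liver catalase. Final drug range 128 to 0.0156 μg/mL by 2-fold steps, extended to 0.000977 μg/mL when required. Inoculum about 3×10^4 CFU/spot from overnight broth diluted 100-fold. MIC after overnight incubation at 36 °C.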

[8] = system: Proteus vulgaris; assay: The compound was tested in vitro for minimum inhibitory concentration against Proteus vulgaris 1028 BC; assay type: functional
Procedure, shortened: (§3)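 Proteus MICs by agar dilution on Mueller-Hinton medium containing 3% agar. Serial 2-fold dilutions gave final 128 to 0.0156 μg/mL (further to 0.000977 μg/mL). Inoculum was overnight broth diluted 100-fold, about 3×10^4 CFU/spot. Plates read after overnight incubation at 36 °C.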

[9] = system: Staphylococcus aureus; assay: The compound was tested in vitro for minimum inhibitory concentration against Staphylococcus aureus smith; assay type: functional; procedure, shortened: as §1
[10] = system: Klebsiella pneumoniae; assay: The compound was tested in vitro for minimum inhibitory concentration against Klebsiella pneumoniae A; assay type: functional; procedure, shortened: as §1
[11] = system: Proteus mirabilis; assay: The compound was tested in vitro for minimum inhibitory concentration against Proteus mirabilis 90; assay type: functional; procedure, shortened: as §3
[12] = system: Escherichia coli; assay: Minimum inhibitory concentration required to inhibit the activity of Escherichia coli ATCC 25922; assay type: functional; procedure, shortened: as §1
[13] = system: Escherichia coli; assay: The compound was evaluated for the inhibition of [14C]- Pen G binding to Escherichia coli UB1005 penicillin-binding protein 3 60 kDa.
Procedure, shortened: (§4)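 Membranes from sonicated E. coli UB1005 were solubilized. Binding to penicillin-binding proteins was measured as inhibition of [14C]penicillin G binding.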

[14] = system: Enterobacter cloacae; assay: The compound was tested in vitro for minimum inhibitory concentration against Enterobacter cloacae P99; assay type: functional
[15] = system: Pseudomonas aeruginosa; assay: The compound was tested in vitro for minimum inhibitory concentration against Pseudomonas aeruginosa 18S/H; assay type: functional; procedure, shortened: as §1
[16] = system: Citrobacter freundii; assay: The compound was tested in vitro for minimum inhibitory concentration against Citrobacter Freundii BS-16; assay type: functional; procedure, shortened: as §1
[17] = system: Escherichia coli; assay: The compound was evaluated for the inhibition of [14C]- Pen G binding to Escherichia coli UB1005 penicillin-binding protein 1b 90 kDa.; procedure, shortened: as §4
[18] = system: Escherichia coli; assay: The compound was evaluated for the inhibition of [14C]- Pen G binding to Escherichia coli UB1005 penicillin-binding protein 2 66 kDa.; procedure, shortened: as §4
[19] = system: Escherichia coli; assay: Minimum inhibitory concentration required to inhibit the activity of Escherichia coli UB1005; assay type: functional; procedure, shortened: as §1
[20] = system: Streptococcus pneumoniae; assay: The compound was tested in vitro for minimum inhibitory concentration against Streptococcus pneumoniae 6301; assay type: functional; procedure, shortened: as §2
[21] = system: Escherichia coli; assay: Minimum inhibitory concentration for inhibition of [14C]- Pen G binding to Escherichia coli UB1005; assay type: functional; procedure, shortened: as §4
[22] = system: Staphylococcus aureus; assay: The compound was tested in vitro for minimum inhibitory concentration against Staphylococcus aureus 753; assay type: functional; procedure, shortened: as §1
[23] = system: Micrococcus luteus; assay: The compound was tested in vitro for minimum inhibitory concentration against Micrococcus luteus ATCC 9341; assay type: functional; procedure, shortened: as §1
[24] = system: Escherichia coli; assay: The compound was tested in vitro for minimum inhibitory concentration against Escherichia coli TEM-1; assay type: functional; procedure, shortened: as §1
[25] = system: Pseudomonas aeruginosa; assay: The compound was tested in vitro for minimum inhibitory concentration against Pseudomonas aeruginosa 8780; assay type: functional; procedure, shortened: as §1
[26] = system: Escherichia coli; assay: The compound was evaluated for the inhibition of [14C]- Pen G binding to Escherichia coli UB1005 penicillin-binding protein 1a 90 kDa.; procedure, shortened: as §4
[27] = organism: Mus musculus; assay: Effective dose against mouse infected with Staphylococcus aureus 753 (MR) (LDs-6); assay type: functional
Procedure, shortened: (§5)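 Mouse protection test in CD1 Swiss albino mice (18-20 g) given an intraperitoneal challenge (0.5 mL of diluted culture), expressed as a multiple of LD50. A single subcutaneous dose of 1.0 mL test solution was given at the dorsal neck base within 5 min of infection. Dose range 250 to 0.05 mg/kg. Six mice per group. ED50 (protective dose) by Reed-Muench.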

[28] = organism: Mus musculus; assay: Effective dose against mouse infected with Pseudomonas aeruginosa 8780 (LDs-240); assay type: functional
Procedure, shortened: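 CD1 Swiss albino mice (18-20 g) infected intraperitoneally with 0.5 mL of diluted bacterial suspension. Challenge expressed as a multiple of LD50. Drug given subcutaneously at the dorsal neck base within 5 min of infection (1.0 mL), with a second treatment 3 h after infection. Dose range 250 to 0.05 mg/kg. Six mice per group. ED50 by the Reed-Muench method.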

[29] = organism: Mus musculus; assay: Effective dose against mouse infected with Streptococcus pneumoniae 6301(LDs-5623); assay type: functional; procedure, shortened: as §5

Compound	IC50 [1] [µg/mL]	MIC [2] [µg/mL]	MIC [3] [µg/mL]	MIC [4] [µg/mL]	MIC [5] [µg/mL]	MIC [6] [µg/mL]	MIC [7] [µg/mL]	MIC [8] [µg/mL]	MIC [9] [µg/mL]	MIC [10] [µg/mL]	MIC [11] [µg/mL]	MIC [12] [µg/mL]	Inhibitory concentration [13] [µg/mL]	MIC [14] [µg/mL]	MIC [15] [µg/mL]	MIC [16] [µg/mL]	Inhibitory concentration [17] [µg/mL]	Inhibitory concentration [18] [µg/mL]	MIC [19] [µg/mL]	MIC [20] [µg/mL]	further results
CCN1CCN(C(=O)NC(C(=O)N[C@@H]2C(=O)N3C(C(=O)O)=C(COC(=O)N4CCN(c5cc6c(cc5F)c(=O)c(C(=O)O)cn6C5CC5)CC4)CS[C@H]23)c2ccccc2)C(=O)C1=O (stereo partly specified)	9 (≈ 10.1 µM)	4 (≈ 4.5 µM)	0.063 (≈ 0.0709 µM)	0.125 (≈ 0.141 µM)	0.063 (≈ 0.0709 µM)	4 (≈ 4.5 µM)	0.063 (≈ 0.0709 µM)	0.063 (≈ 0.0709 µM)	0.5 (≈ 0.563 µM)	0.125 (≈ 0.141 µM)	1 (≈ 1.13 µM)	0.06 (≈ 0.0675 µM)	0.5	0.031 (≈ 0.0349 µM)	1 (≈ 1.13 µM)	0.063 (≈ 0.0709 µM)	10	> 100	1 (≈ 1.13 µM)	0.031 (≈ 0.0349 µM)	MIC [21]: 1 µg/mL (≈ 1.13 µM); MIC [22]: 1 µg/mL (≈ 1.13 µM); MIC [23]: 0.125 µg/mL (≈ 0.141 µM); MIC [24]: 0.063 µg/mL (≈ 0.0709 µM); MIC [25]: 2 µg/mL (≈ 2.25 µM); Inhibitory concentration [26]: 10 µg/mL
CO/N=C(\C(=O)N[C@@H]1C(=O)N2C(C(=O)O)=C(COC(=O)N3CCN(c4cc5c(cc4F)c(=O)c(C(=O)O)cn5C4CC4)CC3)CS[C@H]12)c1csc(N)n1	0.9 (≈ 1.17 µM)	0.25 (≈ 0.324 µM)	0.031 (≈ 0.0402 µM)	0.25 (≈ 0.324 µM)	0.031 (≈ 0.0402 µM)	2 (≈ 2.59 µM)	< 0.016	0.063 (≈ 0.0817 µM)	0.5 (≈ 0.649 µM)	0.125 (≈ 0.162 µM)	0.063 (≈ 0.0817 µM)	0.03 (≈ 0.0389 µM)	0.5	< 0.016	1 (≈ 1.3 µM)	0.125 (≈ 0.162 µM)	30	> 100	0.5 (≈ 0.649 µM)	< 0.016	MIC [21]: 0.5 µg/mL (≈ 0.649 µM); ED50 [27]: 28 mg/kg; ED50 [28]: 33 mg/kg; MIC [22]: 2 µg/mL (≈ 2.59 µM); MIC [23]: 0.031 µg/mL (≈ 0.0402 µM); MIC [24]: 0.063 µg/mL (≈ 0.0817 µM); MIC [25]: 1 µg/mL (≈ 1.3 µM); Inhibitory concentration [26]: 100 µg/mL; ED50 [29]: 10 mg/kg
CC(C)(O/N=C(\C(=O)N[C@@H]1C(=O)N2C(C(=O)O)=C(COC(=O)N3CCN(c4cc5c(cc4F)c(=O)c(C(=O)O)cn5C4CC4)CC3)CS[C@H]12)c1csc(N)n1)C(=O)O	2 (≈ 2.37 µM)	1 (≈ 1.19 µM)	0.063 (≈ 0.0747 µM)	0.5 (≈ 0.593 µM)	0.063 (≈ 0.0747 µM)	4 (≈ 4.75 µM)	0.25 (≈ 0.297 µM)	0.125 (≈ 0.148 µM)	1 (≈ 1.19 µM)	0.25 (≈ 0.297 µM)	0.25 (≈ 0.297 µM)	0.06 (≈ 0.0712 µM)	< 0.1	0.63 (≈ 0.747 µM)	1 (≈ 1.19 µM)	0.125 (≈ 0.148 µM)	10	> 100	1 (≈ 1.19 µM)	0.25 (≈ 0.297 µM)	MIC [21]: 1 µg/mL (≈ 1.19 µM); MIC [22]: 4 µg/mL (≈ 4.75 µM); MIC [23]: 1 µg/mL (≈ 1.19 µM); MIC [24]: 0.063 µg/mL (≈ 0.0747 µM); MIC [25]: 1 µg/mL (≈ 1.19 µM); Inhibitory concentration [26]: 100 µg/mL
